# Shown are actives, neighbours in structure and some others; about 3.5% of the full set was active somewhere.
# MrgX1 ag: activates human MrgX1 receptor signaling | Q96LB2 | MrgX1-HEK293 cells, Fluo-4 calcium fluorescence, agonist mode; stronger effect = higher value | AID 588627 | 310,000 tested, 0.44% active | B-score at 10 µM;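 active = calcium response B-score plate-corrected fluorescence ratio at least 3 library SD, with starting fluorescence B-score inside 5 SD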
# Target sequence (Q96LB2 whole entry, looked up): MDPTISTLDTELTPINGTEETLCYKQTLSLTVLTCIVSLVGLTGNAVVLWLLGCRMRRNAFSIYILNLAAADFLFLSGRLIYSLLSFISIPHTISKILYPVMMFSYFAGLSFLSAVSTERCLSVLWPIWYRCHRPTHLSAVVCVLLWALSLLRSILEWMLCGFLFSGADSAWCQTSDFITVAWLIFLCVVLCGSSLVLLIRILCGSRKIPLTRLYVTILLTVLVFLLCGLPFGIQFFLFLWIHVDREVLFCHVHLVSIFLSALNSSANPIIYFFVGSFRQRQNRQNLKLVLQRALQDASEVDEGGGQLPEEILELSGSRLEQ
#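 times = overnight plating, then 30 min 37 °C plus 30 min room-temperature dye loading | assay system = stable human MrgX1 HEK293 cell line | input = fifteen thousand cells per well | signal = kinetic calcium dye fluorescence, Fluo-4 NW | dosing = compound delivered in addition one of three | read-out = B-scored fluorescence response ratio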
# MrgX1 allo act: allosterically activates human MrgX1 receptor signaling; Q96LB2; MrgX1-HEK293, Fluo-4 calcium flux, FDSS; stronger effect = higher value; B-score at 10 µM; 310,000 tested, 0.63% active; AID 588675;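 active = plate-corrected calcium response at least 3 library SD above typical, normal starting fluorescence, not activating the receptor alone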;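 also: compound read alongside a low EC10 to EC30 dose of BAM8-22 agonist; peak minus trough fluorescence over baseline measured at the second addition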
# RGS4 pot: potentiators or activators of RGS4 | B-score at 10 µM | 310,000 tested, 0.92% active | AID 463111 | HEK293 M3R/inducible RGS4, carbachol calcium flux Fluo4; stronger effect = lower value;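 active = B-score of the integrated calcium signal more than 4 SD below the library mean, with starting fluorescence not abnormally high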;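 also: negative B-score means reduced calcium response which marks RGS4 activation or potentiation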
#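 System – HEK293 FlpIn-TREx cells, stable M3R, doxycycline-inducible RGS4 · Reagent – ECmax carbachol challenge · Times – compound preincubation 20 min at room temperature before agonist · Technique – Fluo4 fluorescence kinetic imaging of calcium · Measure – B score of integrated Fluo4 ratio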
# MrgX1 antag: human MrgX1 receptor antagonism, primary screen | Q96LB2 | MRGX1-HEK293 calcium flux, Fluo-4, BAM8-22 antagonism; stronger effect = lower value | B-score at 10 µM | 310,000 tested, 1.3% active | AID 588676;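 active = calcium-response B-score plate-corrected more than 3 library SD below zero, starting fluorescence within 5 deviations, no agonist response on first addition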;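 also: peak minus trough fluorescence over baseline after final BAM8-22 challenge near maximal dose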
# RGS4 inh: inhibitors of human RGS4. P49798. HEK293 M3R/RGS4 inducible, Fluo-4 calcium flux; stronger effect = higher value; triggered by carbachol at its EC20. B-score at 10 µM. 310,000 tested, 0.45% active. AID 463165;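 active = B-score, a plate-corrected calcium signal, over three deviations above library mean, with baseline fluorescence within five deviations of library mean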;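 also: RGS4 expression induced by doxycycline in cells with stable M3 receptor; B-score is computed from the integrated fluorescence ratio over baseline after carbachol; higher B-score means a larger calcium signal and so more RGS4 inhibition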
# Target sequence (P49798 whole entry, looked up): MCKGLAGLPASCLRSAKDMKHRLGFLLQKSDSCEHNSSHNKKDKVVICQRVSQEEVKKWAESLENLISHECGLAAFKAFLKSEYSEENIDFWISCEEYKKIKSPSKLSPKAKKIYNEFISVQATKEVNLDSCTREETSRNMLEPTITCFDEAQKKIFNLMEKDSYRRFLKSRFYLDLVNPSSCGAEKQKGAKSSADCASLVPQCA
# Active calls of the source: *; i = inactive; · = no result shown.
SMILES,MrgX1 ag,MrgX1 allo act,RGS4 pot,MrgX1 antag,RGS4 inh
CC1(C)CC(NC(=O)c2cccc(F)c2)CC(C)(C)N1,i,i,i,i,i
COc1ccc(CNC(=O)C(c2ccc(C)cc2)N(Cc2cccs2)C(=O)c2ccc3c(c2)OCCO3)cc1 (centres undefined),i,i,-7.5*,i,i
CCOC(=O)C1CCCN(S(=O)(=O)c2ccc(S(=O)(=O)N3CCCC3)cc2)C1 (centres undefined),i,i,i,-5.3*,i
CCN(CC)C(=O)c1cnn(-c2ccccc2)c1NC(=O)c1cccc(F)c1,i,i,i,i,i
Cc1nc2ccccc2c(-c2ccccc2)c1CC(=O)O,i,i,i,i,i
O=S(=O)(N[C@H]1C[C@@H](NS(=O)(=O)OCC(Cl)(Cl)Cl)C2CCCCC21)OCC(Cl)(Cl)Cl (some centres undefined),i,i,i,i,i
Oc1ccc2ccccc2c1CN1CCN(C/C=C/c2ccccc2)CC1,i,i,-7.8*,i,i
N#CC1=C(N)NC(SCC(=O)c2ccccc2)=C(C#N)C12CCCC2,i,i,i,i,i
Cc1cc(=O)n2nc(N3CCCC(C(=O)N4CCc5ccccc54)C3)sc2n1 (centres undefined),i,i,-7.7*,i,i
COc1ccc(CCNC(=O)Cn2nnc3ccccc3c2=O)cc1,i,i,i,i,i
O=[N+]([O-])c1cnc(Sc2ccncn2)s1,i,i,-9.8*,i,i
CCOC(=O)N1CCN(c2nc(-c3cccs3)nc3ccccc23)CC1,i,i,-7.3*,i,i
Cc1cc(C(=O)Nc2c(F)cc(F)cc2Br)cs1,i,i,i,i,i
COc1ccc(Br)cc1C(=O)Nc1ccc(Cc2ccncc2)cc1,i,i,i,i,i
CCCCCCc1cc2cc(C(=O)OCC)c(=O)oc2cc1O,i,i,i,-7.3*,i
CC1OC(OC2C(OC3C(O[C@H]4CC[C@]5(C)C6C=C[C@]78OC[C@@]9(CC[C@@H](C)[C@H](C)C97)[C@H](O)C[C@@]8(C)[C@]6(C)CC[C@H]5C4(C)C)OC(C)C(O)C3O)OC(CO)C(O)C2O)C(O)C(O)C1O (some centres undefined),·,·,-7.4*,·,i
CC1(C)CC(=O)C2=C(C1)OC(N)=C(C#N)C2C#Cc1ccccc1 (centres undefined),53*,i,i,i,i
O=C(NCCO)Nc1ccc2nc(-c3ccco3)c(-c3ccco3)nc2c1,28*,i,·,i,·
CCOC(=O)c1c(-c2ccc(OC)cc2)oc2cc(Br)c(O)cc12,i,i,i,i,i
Cc1ccc(C(=O)NCc2ccncc2)cc1S(=O)(=O)N1CCOCC1,i,i,i,i,i
O=C(O)C[C@H](O)C[C@H](O)/C=C/c1c(C2CC2)nc2ccccc2c1-c1ccc(F)cc1,·,·,-7*,·,i
O=C(Nc1ccc2nc(-c3ccc4nc[nH]c4c3)[nH]c2c1)c1cccs1,i,i,i,i,i
O=C(Nc1ccc(Br)c(C(F)(F)F)c1)c1ccc(C(F)(F)F)cc1,i,i,i,-7.2*,i
Oc1ccc(Cl)cc1C1=NNC(c2cccs2)C1 (centres undefined),i,i,i,-5.6*,i
O=C(O)c1ccc(NS(=O)(=O)c2ccc(Cl)c(C(=O)Nc3ccccc3[N+](=O)[O-])c2)cc1,i,i,i,i,i
SMILES,MrgX1 ag,MrgX1 allo act,RGS4 pot,MrgX1 antag,RGS4 inh
CCC(O)(CCN1CCCCC1)c1ccccc1 (centres undefined),i,i,-7*,i,i
O=C(N/N=C/c1ccccn1)c1cc(Br)ccc1O,27*,i,i,i,i
OC1CCN(c2c3c(nc4cc(-c5cccc(F)c5)nn24)CCCC3)CC1,i,i,i,i,i
CCc1cccc(OCC2Cn3c(nc4c3c(=O)[nH]c(=O)n4C)O2)c1 (centres undefined),i,i,i,i,i
COc1ccc(-c2nn(-c3ccccc3)cc2/C=C(\C#N)C(N)=O)cc1[N+](=O)[O-],i,i,i,i,i
COc1cc(N2CCCC2)c(OC)cc1/C=C(/C#N)c1cccc(F)c1,i,i,i,-11*,i
CCOC(=O)COc1ccc(S(=O)(=O)Nc2ccc3c(c2)OCO3)cc1,i,i,-8.5*,i,i
CCN(CC)c1ccc(S(=O)(=O)N2CCOCC2)cc1NC(=O)COC(=O)/C=C/c1ccc(C)o1,i,i,-9.6*,i,i
Cn1cc(S(=O)(=O)N2CCC(C(N)=O)CC2)c(=O)n(C)c1=O,i,i,i,i,i
O=C(NC(NC(=S)Nc1ccc(Cl)cc1Cl)C(Cl)(Cl)Cl)c1cccc([N+](=O)[O-])c1 (centres undefined),i,i,-7.2*,i,i
Cc1occc1C(=O)NC(C)C1CCCO1 (centres undefined),i,i,i,-9.3*,i
Cc1c(CC(=O)Nc2ccc(Cl)cc2)sc2ccc(Cl)cc12,i,i,i,i,i
CC(=O)OCCCN(C)CC/C=C1/c2ccccc2CSc2ccccc21,i,i,-7.9*,i,i
O=C1c2ccccc2NC(c2cccc([N+](=O)[O-])c2)N1CCc1ccccc1 (centres undefined),i,15*,i,i,i
O=C(NCCOc1ccccc1)c1ccccc1Cl,i,i,i,i,i
COc1ccc(/C=N/Nc2ncnc3sc(C)c(C)c23)cc1,i,12*,i,i,i
COc1ccccc1NS(=O)(=O)c1ccc(O)c(C(=O)OCc2cccc([N+](=O)[O-])c2)c1,i,i,i,-6.5*,i
O=C1CCCCC1C(Nc1ccc(Br)cc1)c1ccccc1 (centres undefined),i,i,-7.5*,i,i
C/C(=N\NC(=O)Cn1nc(C)c([N+](=O)[O-])c1C)c1ccco1,i,i,i,-5.9*,i
CC(C)(C)NC(=S)NNC(=O)[C@H]1C[C@@H]1c1ccccc1,i,i,i,i,i
O=C(O)c1ccc(CSc2nc(-c3ccc(Cl)cc3)cc(C(F)(F)F)n2)cc1,i,i,-7.5*,i,i
C/C(=N/Nc1ccc([N+](=O)[O-])cc1)c1ccc(C)cc1C,i,i,i,i,i
COC(=O)c1c(-c2cccc(C)c2)csc1NC(=O)C1CCCO1 (centres undefined),i,i,i,i,i
Cc1ccc(C)c2c1cc(C)c1nnc(SCc3ccccn3)n12,i,i,i,i,i
Cc1ccc(C2=CC(C)(c3ccc(C)cc3)Nc3nc(C(F)(F)F)nn32)cc1 (centres undefined),i,i,-7*,i,i
Cc1ccc(S(=O)(=O)N2CCC(C(=O)N/N=C/c3cccnc3)CC2)cc1,i,i,i,-5.2*,i
N#C/C(=C/c1ccc(N2CCOCC2)o1)c1ccc(Br)cc1,39*,i,i,i,i
